{"source": "ChEMBL document CHEMBL4622928", "about": "“Discovery of 5-(4-methylpiperazin-1-yl)-2-nitroaniline derivatives as a new class of SIRT6 inhibitors” (Bioorg Med Chem Lett, 2020)", "key": {"[1]": {"biological_target": "T1, NAD-dependent protein deacetylase sirtuin-1 (Homo sapiens, UniProt Q96EB6)", "T1 sequence (Q96EB6 whole entry)": "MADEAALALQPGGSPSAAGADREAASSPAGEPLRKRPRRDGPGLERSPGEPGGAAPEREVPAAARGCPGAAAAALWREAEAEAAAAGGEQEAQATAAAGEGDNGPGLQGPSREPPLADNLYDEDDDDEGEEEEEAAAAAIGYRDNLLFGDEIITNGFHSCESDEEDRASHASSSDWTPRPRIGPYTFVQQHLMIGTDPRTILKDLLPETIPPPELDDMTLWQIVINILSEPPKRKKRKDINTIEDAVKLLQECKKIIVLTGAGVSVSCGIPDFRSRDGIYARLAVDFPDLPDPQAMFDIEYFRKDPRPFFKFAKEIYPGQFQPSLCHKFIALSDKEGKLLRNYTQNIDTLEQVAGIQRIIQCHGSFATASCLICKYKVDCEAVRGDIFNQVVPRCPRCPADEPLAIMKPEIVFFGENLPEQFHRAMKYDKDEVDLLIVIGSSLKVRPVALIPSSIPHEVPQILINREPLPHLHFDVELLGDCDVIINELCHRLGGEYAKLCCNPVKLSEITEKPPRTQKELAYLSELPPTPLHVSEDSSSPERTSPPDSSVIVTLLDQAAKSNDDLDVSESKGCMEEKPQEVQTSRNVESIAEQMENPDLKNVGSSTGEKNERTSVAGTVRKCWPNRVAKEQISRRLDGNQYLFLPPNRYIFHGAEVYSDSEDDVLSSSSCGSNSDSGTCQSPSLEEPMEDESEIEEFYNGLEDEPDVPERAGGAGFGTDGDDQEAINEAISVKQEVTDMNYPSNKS", "assay": "Inhibition of SIRT1 (unknown origin)", "how_it_was_run": "(§1)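 Each deacetylase was run in a Fluor de Lys (FDL) fluorogenic deacetylation assay as a selectivity screen, with compound tested at concentrations up to 200 μM. IC50 was estimated from the dose-response.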"}, "[2]": {"biological_target": "T2, Polyamine deacetylase HDAC10 (Homo sapiens, UniProt Q969S8)", "T2 sequence (Q969S8 whole entry)": "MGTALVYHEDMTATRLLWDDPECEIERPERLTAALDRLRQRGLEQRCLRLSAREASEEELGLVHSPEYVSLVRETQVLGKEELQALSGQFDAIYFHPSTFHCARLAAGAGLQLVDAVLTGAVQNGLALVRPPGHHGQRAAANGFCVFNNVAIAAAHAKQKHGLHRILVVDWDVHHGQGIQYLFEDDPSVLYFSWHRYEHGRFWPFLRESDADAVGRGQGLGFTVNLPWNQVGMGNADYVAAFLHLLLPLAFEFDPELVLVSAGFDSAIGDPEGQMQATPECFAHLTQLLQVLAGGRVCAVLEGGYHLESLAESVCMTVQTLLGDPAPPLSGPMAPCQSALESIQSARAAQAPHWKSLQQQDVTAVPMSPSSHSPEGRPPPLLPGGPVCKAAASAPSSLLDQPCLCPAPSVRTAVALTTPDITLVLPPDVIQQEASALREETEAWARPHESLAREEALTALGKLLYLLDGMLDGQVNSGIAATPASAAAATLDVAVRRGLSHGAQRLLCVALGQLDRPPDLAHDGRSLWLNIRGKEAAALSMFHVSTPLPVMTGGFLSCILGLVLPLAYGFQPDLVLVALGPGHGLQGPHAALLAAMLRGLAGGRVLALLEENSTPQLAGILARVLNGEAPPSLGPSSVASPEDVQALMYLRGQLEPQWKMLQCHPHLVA", "assay": "Inhibition of HDAC10 (unknown origin)", "how_it_was_run": "as §1"}}}
{"smiles": "CN1CCN(c2ccc([N+](=O)[O-])c(N)c2)CC1", "values": [{"measurement": "IC50", "setting": "[1]", "value": "> 200", "unit": "µM"}, {"measurement": "IC50", "setting": "[2]", "value": "> 200", "unit": "µM"}]}
